# This is a sample that favours compounds with a hit; in the whole collection about 2.5% have one here.
# AF4-AF9 inh – inhibitors of human MLL-AF4/AF9 interaction. P42568. AlphaScreen, biotin-AF4 peptide binding to FLAG-AF9. inhibition, % at 10 µM. actives 0.47% (n = 350,000). AID 651704;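 active = every replicate reaching a set inhibition limit, whatever the replicate mean, cut at about 25% in these data; inconclusive = mean inhibition reaches that limit but some replicates miss it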;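 also: 0% = plate neutral control median and 100% = total signal loss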
# Target sequence (P42568 whole entry, looked up): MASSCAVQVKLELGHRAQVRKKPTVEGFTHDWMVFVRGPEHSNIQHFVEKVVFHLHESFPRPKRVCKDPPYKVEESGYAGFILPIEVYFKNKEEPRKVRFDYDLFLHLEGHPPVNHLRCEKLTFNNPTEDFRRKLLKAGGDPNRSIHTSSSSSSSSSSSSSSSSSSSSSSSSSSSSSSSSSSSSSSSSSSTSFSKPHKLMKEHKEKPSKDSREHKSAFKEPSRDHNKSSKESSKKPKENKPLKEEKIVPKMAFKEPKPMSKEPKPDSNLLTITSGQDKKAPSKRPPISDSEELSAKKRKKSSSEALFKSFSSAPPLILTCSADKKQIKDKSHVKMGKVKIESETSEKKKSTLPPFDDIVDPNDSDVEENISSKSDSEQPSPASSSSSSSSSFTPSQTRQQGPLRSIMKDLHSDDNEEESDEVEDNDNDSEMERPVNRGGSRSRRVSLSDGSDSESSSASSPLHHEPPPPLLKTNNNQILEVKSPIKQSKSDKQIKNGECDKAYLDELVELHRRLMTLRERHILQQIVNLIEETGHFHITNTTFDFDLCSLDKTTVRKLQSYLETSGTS
# Glyco luc inh – blocks N-linked glycosylation in D54 reporter cells | reporter increase, % at 12.5 µM | actives 0.23% (n = 360,000) | AID 588692 | D54 ERlucT glycosylation luciferase reporter, 24 h; percent of 100 nM tunicamycin response;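 active = mean luciferase reporter signal, scaled so untreated is 0 and the glycosylation-blocking control 100, at or above a set limit in every replicate; inconclusive = mean reaches the limit but not every replicate does; inactive = mean below the limit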;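 also: luciferase carries N-glycosylation sites so blocking glycosylation raises the light; 0% = median of neutral control wells and 100% = median of 100 nM tunicamycin wells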
# PAX8 reporter – inhibitors of PAX8 transcriptional activity in RMG-I cells | RMG-I TPO-luciferase reporter, SteadyGlo, 24 h | inhibition, % at 12.6 µM | actives 1.2% (n = 360,000) | AID 652154;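 active = mean replicate inhibition at least 60% with every replicate also reaching 60%; inconclusive = only one of the two criteria is met; inactive = mean below 60% and not all replicates reaching 60%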;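 also: luciferase light reporting Pax8 driven TPO promoter activity; plate controls were median of neutral control wells for no effect and mitoxantrone controls for full effect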
# FN deposition inh – fibronectin deposition inhibition; actives 0.086% (n = 350,000); inhibition, % at 12.6 µM; AH1F fibroblasts, Alexa488-fibronectin deposition fluorescence, overnight; AID 743247;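 active = mean inhibition across replicates of 30% or more, regardless of how many single replicates reach that level; inconclusive = mean under 30% yet at least half of replicates reach 30%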;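 also: positive control wells lacked labelled fibronectin entirely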
#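 Assay system: AH1F fibroblast monolayer, labelled fibronectin deposition. Amount: 10000 cells per well. Also added: labelled fibronectin 24 nM. Compound: single-point pinned compound. Incubation: cell attachment 1 h, compound and FN exposure overnight. Detection: fluorescence after three HBSS washes, excitation 485 nm, emission 525 nm. Read-out: inhibition of fibronectin deposition signal.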
# Env fusion inh – inhibitors of HIV Env-mediated cell fusion; HeLa-JRFL Env/CEM21 cell fusion, luciferase; inhibition, % at 12.3 µM; actives 1.1% (n = 360,000); AID 651610;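 active = mean replicate inhibition score of at least 50 and every replicate individually at or above 50; inconclusive = only one of the two criteria met; inactive = mean below 50 and not all replicates reaching 50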;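 also: 0% = plate neutral controls and 100% = maraviroc near 300 nM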
# EWS-Fli block – inhibitors of EWS/Fli oncoprotein transcriptional activity; A673 NR0B1-luciferase reporter, viability-normalised; actives 0.67% (n = 350,000); AID 651661; inhibition, % at 12.6 µM;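 active = mean inhibition of at least 50% after viability correction, with every replicate also passing that limit; inconclusive = mean reaches 50% but only one of two replicates passes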;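 also: firefly luciferase signal divided by Alamar Blue viability fluorescence both relative to DMSO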
# Numbers without * were called inactive; ? = inconclusive; nt = no result given; ! = not active in a repeat; [ ] = another dose, or the depositor's remark.
SMILES,AF4-AF9 inh,Glyco luc inh,PAX8 reporter,FN deposition inh,Env fusion inh,EWS-Fli block
C[C@H]1CN([C@@H](C)CO)C(=O)c2c(c3ccccc3n2C)-c2ccccc2CO[C@H]1CN(C)C(=O)CCN(C)C,5.6,nt,-39.8,0.5,20.3[16.7 µM],-12.7
COCC(=O)Nc1ccc2c(c1)OC[C@H](C)N(C(=O)COC)C[C@@H](C)[C@@H](OC)CN(C)C2=O,-3.3,nt,-3.3,3.1,nt,3.0
Cc1ccc(S(=O)(=O)NCC[C@@H]2CC[C@H](NC(=O)c3cccc(F)c3)[C@H](CO)O2)cc1,0.6,nt,-21.3,nt,10.4[16.7 µM],-7.9
CCOC(=O)N1CCN(Cc2ccc(O)c3ncccc23)CC1,19.1,nt,31.1,nt,-4.8,11.2
C[C@@H]1CCCCO[C@H](CN(C)C)[C@H](C)CN([C@H](C)CO)C(=O)c2cc(NC(=O)Nc3cccc4ccccc34)ccc2O1,7.7,nt,84.0*,nt,-10.5[16.7 µM],-5.9
C[C@@H]1CCCCO[C@H](CN(C)Cc2ccccc2)[C@@H](C)CN([C@@H](C)CO)C(=O)c2cc(NC(=O)C3CCCCC3)ccc2O1,15.2,nt,11.5,nt,-15.8[16.7 µM],12.5
[N-]=[N+]=NCc1ccccc1C[C@]1(C(N)=O)N=C(c2ccc(OCCCO)cc2)O[C@H]1c1ccccc1,0.1,nt,6.9,nt,-5.8[16.7 µM],9.7
CCn1c2ccccc2c2cc(NC(=O)CSc3nnc(-c4ccc(OC)c(OC)c4)n3N)ccc21,nt,7.3,13.8,nt,-26.4,nt
Cc1cccc(COCC(Cc2ccccc2)N2CCN(C(=O)c3cc(Cl)cc(Cl)c3)CCC2=O)c1 (stereo not given),nt,-2.2,nt,nt,nt,nt
COc1ccc2c3c(n(C)c2c1)[C@H](CO)N(Cc1ccc(F)cc1)CC31CCN(CC2CC2)CC1,6.7,nt,nt,nt,nt,-8.1
C[C@@H]1CN([C@H](C)CO)C(=O)c2cc(NC(=O)Nc3ccc(C(F)(F)F)cc3)ccc2O[C@@H]1CN(C)S(=O)(=O)c1ccc(F)cc1,1.4,nt,8.6,nt,11.8[16.7 µM],-2.6
C[C@H]1CCCCO[C@H](CN(C)C(=O)Nc2ccc(C(F)(F)F)cc2)[C@@H](C)CN([C@@H](C)CO)C(=O)c2cc(NS(=O)(=O)c3ccccc3)ccc2O1,-5.4,nt,78.7*,-12.3,78.4*[16.7 µM],20.4
COCCSc1nnc(NC(=O)CCS(=O)(=O)c2ccccc2)s1,1.6,-10.0,80.1*,4.6,1.6,-15.6
COc1cccc(S(=O)(=O)N(C)C[C@@H]2OCc3ccccc3-c3c(n(C)c4ccccc34)C(=O)N([C@@H](C)CO)C[C@@H]2C)c1,6.6,nt,82.0*,-5.0,60.2*[16.7 µM],7.1
C[C@@H]1CN([C@@H](C)CO)C(=O)Cc2cc(NC(=O)Nc3ccc(F)cc3)ccc2O[C@H]1CN(C)S(=O)(=O)c1ccc(F)cc1,-1.2,nt,nt,nt,-7.4[16.7 µM],2.0
O=C(CCl)N1N=C(c2cccs2)CC1c1ccco1 (stereo not given),4.0,18.5,10.6,4.0,27.0,70.7*
CCOc1ccc(Cl)cc1C1=CC(=O)C[C@H](c2ccc(OC)cc2)C1,2.0,23.2,22.0,20.5,10.3,60.0*
C[C@@H]1CN([C@H](C)CO)C(=O)c2c(c3ccccc3n2C)-c2ccccc2CO[C@H]1CN(C)Cc1ccc2c(c1)OCCN2C,42.4*!,3.4,-4.8,-3.1,nt,-7.2
Cc1ccc(S(=O)(=O)N(C)C[C@@H]2OCCCC[C@H](C)Oc3ccc(NC(=O)Nc4cccc5ccccc45)cc3C(=O)N([C@H](C)CO)C[C@H]2C)cc1,0.8,nt,-11.3,8.1,9.9[16.7 µM],-1.7
Cc1cc(C(=O)NCc2cc(C)n(C)n2)sc1-c1ccccc1,nt,-1.7,nt,nt,55.9*,nt
O=C(NCC[C@H]1CC[C@@H](NS(=O)(=O)Cc2ccccc2)[C@@H](CO)O1)C1CCC1,nt,nt,7.9,nt,2.9[16.7 µM],2.5
COc1ccc(N2CCN(C(=O)c3ccc(CNS(=O)(=O)c4ccc(C)cc4)cc3)CC2)cc1,1.7,-4.6,19.1,-2.5,1.5,11.7
COc1ccc(CN(C2CCCC2)S(=O)(=O)c2ccc(-n3cnnn3)cc2)cc1,nt,-3.5,14.8,6.6,-2.4,nt
C[C@H](CO)N1C[C@H](C)[C@H](CN(C)Cc2ccc(C(F)(F)F)cc2)OCCCC[C@H](C)Oc2ccc(NC(=O)Nc3ccc(F)cc3)cc2C1=O,-0.1,nt,52.0,4.3,35.8[16.7 µM],18.7
CCN(C(=O)COC(=O)c1c(C)nn(-c2ccccc2)c1C)C1CCS(=O)(=O)C1 (stereo not given),0.1,-2.2,-68.8,2.5,-3.3,-56.8
SMILES,AF4-AF9 inh,Glyco luc inh,PAX8 reporter,FN deposition inh,Env fusion inh,EWS-Fli block
FC(F)(F)c1cc(CCN2CCNC[C@@H]2Cc2ccccc2)cc(C(F)(F)F)c1,27.2*,-5.0,-10.0,-1.5,-23.3,8.1
CCc1ccc(Nc2n[n+](-c3ccccc3)c(-c3c(Cl)cccc3Cl)s2)cc1,nt,9.1,101.4*,2.2,69.6*,40.3
COC(=O)C1=C(C(=O)OC)[C@]2([C@H]3CC=CCN[C@@H](Cc4ccccc4)C(=O)N3Cc3ccccc3)C=C[C@H]1O2,3.7,-9.7,47.1,-2.5,58.2*,24.6
Cc1nc(-c2ccc(C(=O)Nc3ccc(F)cc3)cc2)cs1,-3.5,-9.8,-52.2,-0.7,-36.0,-44.5
S=C(c1ccc2c(c1)OCO2)N1CCN(c2cccc(Cl)c2)CC1,1.7,17.1,42.2,1.0,nt,59.7*
Cc1ccc(NC(=O)c2nc[nH]c2C(=O)NCCCCCCNC(=O)c2[nH]cnc2C(=O)Nc2ccc(C)cc2)cc1,1.4,1.6,0.7,-10.8,14.1,3.8
C[C@H](CO)N1C[C@H](C)[C@@H](CN(C)Cc2ccc3c(c2)OCO3)Oc2c(NC(=O)Nc3ccc(C(F)(F)F)cc3)cccc2C1=O,0.1,nt,nt,-1.4,nt,5.8
O=C(NCC(=O)N(c1ccccc1)C(C(=O)NC1CCCCC1)c1cccnc1)c1cccs1 (stereo not given),-2.5,-0.7,7.0,-4.2,55.8*,-1.0
Cc1ccc(Nc2nc(N)nc(CN3CCN(Cc4ccc5c(c4)OCO5)CC3)n2)cc1,nt,0.3,nt,nt,nt,nt
CCCCCCSc1cccc(-c2nc3ccc(Cl)cn3c2NCc2ccccc2)c1,2.6,-4.0,-18.1,3.9,72.3*!,22.2
COc1ccc(C(=O)CSc2nnc(-c3cc4ccccc4cc3O)n2Cc2ccco2)cc1,nt,33.1*,24.1,5.1,-158.2,nt
Cc1noc(C)c1S(=O)(=O)Nc1ccc2c(c1)C(=O)N([C@H](C)CO)C[C@H](C)[C@@H](CN(C)Cc1ccc(C(F)(F)F)cc1)OCCCC[C@H](C)O2,1.6,nt,72.2*,nt,-6.7[16.7 µM],nt
CC(C)[C@H](CN(N=O)[C@@H](Cc1ccccc1)CN(C)N=O)N(CCc1ccccc1)N=O,2.8,-4.1,-3.5,-1.9,67.6*,-7.5
C[C@H]1CN([C@@H](C)CO)C(=O)c2cc(NC(=O)Cc3cn(C)c4ccccc34)ccc2O[C@H]1CN(C)C(=O)NC1CCCCC1,-1.1,nt,14.4,-3.4,-6.0[16.7 µM],-2.6
COc1ccccc1N1CCN(c2nc(C)nc3c2oc2ccccc23)CC1,nt,?,nt,4.2,63.4*,nt
C[C@@H]1CN([C@@H](C)CO)C(=O)c2cc(NC(=O)Nc3cccc4ccccc34)ccc2O[C@@H](C)CCCCO[C@H]1CN(C)CC1CCCCC1,0.3,nt,-21.2,nt,15.3[16.7 µM],90.7*
CCOc1cc2[nH]c(=S)n(Cc3ccc(C(=O)NCC(OC)OC)cc3)c(=O)c2cc1OCC,nt,2.9,nt,-7.5,-45.3,nt
NC(Cc1ccc(Cl)cc1)c1csc(NC(=O)Nc2ccccc2)n1 (stereo not given),7.1,-3.7,13.6,-9.3,60.8*,-3.3
CNC(=O)C1=C[C@@H](c2ccc(OC)cc2)C[C@@H](OCCCCO)O1,-2.2,nt,0.3,nt,4.7[16.7 µM],4.4
C[C@H](CO)N1C[C@H](C)[C@@H](CN(C)Cc2ccccc2)Oc2ccc(N(C)C)cc2CC1=O,16.7,nt,-1.7,nt,9.4[16.7 µM],1.2

# Screens deposited in PubChem BioAssay by Broad Institute.
